Screening results from PubChem BioAssay.
Hits are enriched below; roughly 0.91% of the tested compounds scored in any of these assays.
Pf gamet viab: P. falciparum stage V gametocyte viability inhibition; inhibition, % at 10.9 µM; actives 0.065% (n = 150,000); AID 743093; P. falciparum stage V gametocytes, ATP luminescence, 24 h;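 active = inhibition above the mean plus 3 SD of compounds within the control limits, set per campaign, cut at about 38% in these data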;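 also: 0% = DMSO wells and 100% = medium only without gametocytes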
Arbovirus inh: blocks arbovirus infection. arbovirus infection cell-based antiviral screen. inhibition, % at 10 µM. actives 0.37% (n = 200,000); in the data active = inhibition above about 30%
zVAD death inh: L929 zVAD cell death inhibition. L929 zVAD necroptosis rescue, ATP luminescence, 24 h; with zVAD 60 µM. viability rescue, % at 10 µM. actives 0.38% (n = 220,000);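 active = activation, scaled between plate controls, above about 75%, limit read from the data; inactive = activation under that limit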;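 also: 0% = zVAD with DMSO and 100% = DMSO alone without zVAD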
TNF death inh: TNF-alpha cell death inhibition in Jurkat FADD-/- cells | Jurkat FADD-/- TNF necroptosis rescue, ATP luminescence, 24 h; 0 = TNF only, 100 = no-TNF cells | activation (protection from cell death), % at 10 µM | actives 0.068% (n = 220,000) | AID 463075;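 active = activation, meaning protection from cell death, of at least 50% relative to plate controls; inactive = activation below 50%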;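 also: necroptosis triggered by 40 ng/mL TNF-alpha added together with compound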
Hep lipid drop: modulators of hepatic lipid droplet formation | AML12 mouse hepatocytes, oleate lipid droplets, BODIPY imaging | inhibition, % at 6.5 µM | actives 0.4% (n = 240,000);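 active = lipid droplet intensity inhibited by at least 50%, with more than 500 cells counted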
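Test system: AML12 mouse liver cells; schedule: overnight exposure; technique: high-content imaging of BODIPY-stained droplets and DAPI nuclei; read-out: % inhibition of corrected integrated BODIPY droplet signal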
zVAD death conf: confirmed blocker of zVAD induced death in L929 cells | actives 16% (n = 760) | L929 zVAD-induced necroptosis rescue, ATP luminescence, 24 h | shares compounds with zVAD death inh | AID 463117 | activation (protection from necroptosis), % at 10 µM;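 active = mean protection from necroptosis of at least 50% over duplicate tests; inactive = mean protection below 50%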;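 also: 0% = cells with zVAD alone and 100% = vehicle cells without zVAD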
* hit, by the source's call; · = no result given.

SMILES | Pf gamet viab | Arbovirus inh | zVAD death inh | TNF death inh | Hep lipid drop | zVAD death conf
Oc1ccc(-c2csc(Nc3ncccn3)n2)c(O)c1 | 0 | -9 | 81* | 9 | 16 | 48
Nc1ncc(Br)cc1S(=O)(=O)NCCC(=O)N1CCN(c2ncccn2)CC1 | 22 | 4 | 92* | 18 | · | 3
Cc1ccc2[nH]c3c(c2c1)CCc1cn[nH]c1-3 | · | -31 | 89* | 92* | 2 | 80*
Clc1ncc(CSc2ccccc2)s1 | 17 | -4 | 91* | 18 | -12 | 50
Cc1nc2ncnn2c(N2CCCC(C(=O)Nc3ccccc3Br)C2)c1C (configuration not stated) | -8 | 10 | 2 | 3 | 3 | ·
CC1CN(C(=O)COC(=O)c2ccccc2O)CC(C)O1 (configuration not stated) | · | · | · | · | 1 | ·
Cc1ccc(CN2CCS(=O)(=O)CC2)o1 | · | 10 | 83* | 14 | -2 | 5
Cc1nn(-c2ccccc2)c(N2CCCCC2)c1/C=N/O | 14 | 3 | 0 | -1 | · | ·
CCC(=O)Oc1ccc(-c2cnc3ccccc3n2)cc1 | 18 | -8 | 89* | -3 | · | 39
CCCC(=O)n1nc(-c2cccnc2)nc1NCc1ccc(OC)cc1 | 10 | -7 | 80* | 3 | -17 | 0
COc1cc(NC(=S)NCCc2ccc(S(N)(=O)=O)cc2)c(OC)cc1Cl | 3 | -1 | 0 | -3 | 2 | ·
Oc1c(Br)cc(C2N=C(c3ccccc3)NO2)cc1Br (configuration not stated) | -2 | 33* | 80* | 0 | · | 4
CCOC(=O)c1ccc2[nH]c3c(c2c1)CCCC3O (configuration not stated) | · | 14 | 76* | 7 | 5 | 41
O=C(NCc1ccccc1)c1cc2ccc(O)cc2oc1=O | -14 | · | · | · | 4 | ·
O=C(Nc1ccccc1)N1N=CCC1c1ccccc1 (configuration not stated) | · | -1 | 85* | 95* | -19 | 48
COc1ccc2c(C)nc(Nc3nc(C)c(C)c(=O)[nH]3)nc2c1 | 8 | -25 | 113* | -19 | · | 1
Cc1cc2ncn(/N=C/c3cccnc3)c2cc1C | · | 4 | 76* | -2 | · | 36
Cc1cnc(NC(=O)Nc2ccc(Cl)cc2)s1 | -16 | 6 | 78* | -15 | 26 | 0
O=C(Nc1nc(-c2cccc([N+](=O)[O-])c2)cs1)c1cccc([N+](=O)[O-])c1C(=O)O | · | 10 | 3 | 1 | 2 | ·
N#CCNC(=O)C1CC(=O)N(CCc2ccc(F)cc2)C1 (configuration not stated) | · | · | · | · | 10 | ·
Oc1ccc(-c2csc(Nc3ncccn3)n2)cc1O | -8 | -2 | 79* | 22 | 1 | 60*
CCc1cccc2c(C(=O)COC(=O)c3ccccc3)c[nH]c12 | 8 | 11 | 3 | 3 | 24 | ·
O=C(Nc1c(Cl)cc(Cl)cc1C(=O)NCc1cccnc1)c1ccc(Cl)cc1Cl | · | -1 | 0 | -3 | · | ·
Cc1nc2ccccc2c(=O)n1NC(=O)Cc1ccccc1 | · | · | 0 | 0 | · | ·
Cn1c(=O)c2sccc2n2c(CCCC(=O)N3CCCCC3)nnc12 | · | · | · | · | 11 | ·
SMILES | Pf gamet viab | Arbovirus inh | zVAD death inh | TNF death inh | Hep lipid drop | zVAD death conf
CCc1cccc2c(C(=O)COC(=O)c3ccc(O)cc3)c[nH]c12 | -21 | 7 | 77* | 7 | -12 | 74*
CC1(C)CC(=O)C2=C(C1)Oc1nc3ccccc3cc1C2C(C#N)C#N (configuration not stated) | 13 | 4 | 90* | -12 | · | 2
Cc1nn(-c2ccccc2)c(Cl)c1/C=N/NC(=O)OC(C)(C)C | -24 | 16 | 6 | -7 | 7 | ·
CCN(CC)CCCNC(=O)c1cc(Sc2nnc(C)s2)nc2ccccc12 | -2 | 2 | 79* | 7 | -10 | 10
O=C(CSc1nnc(CNC(=O)c2ccccc2)o1)NCc1ccc2c(c1)OCO2 | · | · | · | · | 28 | ·
O=C(CSc1nc2ccc(Cl)cc2[nH]1)N1CCN(C(=O)c2ccco2)CC1 | -3 | -2 | 85* | 2 | -3 | 49
CCc1ccccc1N(C(C)=O)c1nc(CN=C=S)cs1 | · | 1 | 1 | 1 | 26 | ·
Cc1ccc(C2=Nc3ccc(Br)cc3C(c3ccncc3)=NN2)cc1 | 13 | 9 | 0 | 2 | 0 | ·
COc1ccc(C(=O)Nc2cc(Cl)ccc2OC(=O)c2ccc(OC)cc2)cc1 | · | 17 | 0 | -9 | · | ·
O=C1CN(C(=O)NCC(=O)N2CCCC2)c2ccccc2N1 | · | · | · | · | 0 | ·
COc1ccccc1C1CC(c2ccccc2)=NN1C(=S)Nc1ccccc1 (configuration not stated) | 5 | 3 | 0 | 0 | -48 | ·
